Tests used:
LNCaP cells = experiment: LNCaP cell proliferation; format: cell-based; conditions: 0.1 nM R1881, 6 days
[1] = test system: PSA and FKBP5 gene expression in LNCaP cells; experiment: AR-target gene expression; format: cell-based; conditions: 0.1 nM R1881, 24 hours
AR = conditions: no reference given; cited from earlier work
[2] = molecular target: T1, glucocorticoid receptor (GR) in PC-3 cells (Homo sapiens, UniProt P04150); experiment: GR protein level in transiently transfected PC-3 cells; format: cell-based; conditions: transient transfection
T1 sequence (P04150 1-777): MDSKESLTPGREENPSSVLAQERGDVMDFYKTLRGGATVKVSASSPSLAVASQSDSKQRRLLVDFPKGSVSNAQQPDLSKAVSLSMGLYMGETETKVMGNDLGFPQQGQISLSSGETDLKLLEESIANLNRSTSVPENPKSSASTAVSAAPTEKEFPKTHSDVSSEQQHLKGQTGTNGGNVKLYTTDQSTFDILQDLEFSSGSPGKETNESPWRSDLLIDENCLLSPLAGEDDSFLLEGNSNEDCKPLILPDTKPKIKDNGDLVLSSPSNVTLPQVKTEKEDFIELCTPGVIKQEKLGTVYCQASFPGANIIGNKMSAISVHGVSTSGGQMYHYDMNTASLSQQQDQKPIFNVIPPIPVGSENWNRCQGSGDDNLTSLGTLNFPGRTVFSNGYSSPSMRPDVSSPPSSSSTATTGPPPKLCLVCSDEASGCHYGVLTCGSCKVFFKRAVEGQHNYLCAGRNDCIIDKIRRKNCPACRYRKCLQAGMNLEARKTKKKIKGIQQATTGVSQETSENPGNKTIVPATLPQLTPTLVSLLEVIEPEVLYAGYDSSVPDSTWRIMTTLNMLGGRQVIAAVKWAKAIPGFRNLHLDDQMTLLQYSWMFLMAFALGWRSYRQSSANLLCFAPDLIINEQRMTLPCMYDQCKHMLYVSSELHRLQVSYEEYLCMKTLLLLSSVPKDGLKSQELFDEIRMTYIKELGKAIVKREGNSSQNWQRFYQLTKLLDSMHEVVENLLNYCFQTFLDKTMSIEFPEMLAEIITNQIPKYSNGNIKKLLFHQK

[3] = test system: FKBP5 expression in 22RV1 cells; experiment: AR-V7-dependent FKBP5 expression in 22RV1 cells; format: cell-based; conditions: 22RV1, charcoal stripped serum, 48 hours
PR in T47D cells = molecular target: T2, PR in T47D cells (Homo sapiens, UniProt P06401); experiment: PR protein level by Western blot in T47D cells; format: cell-based
T2 sequence (P06401 1-933): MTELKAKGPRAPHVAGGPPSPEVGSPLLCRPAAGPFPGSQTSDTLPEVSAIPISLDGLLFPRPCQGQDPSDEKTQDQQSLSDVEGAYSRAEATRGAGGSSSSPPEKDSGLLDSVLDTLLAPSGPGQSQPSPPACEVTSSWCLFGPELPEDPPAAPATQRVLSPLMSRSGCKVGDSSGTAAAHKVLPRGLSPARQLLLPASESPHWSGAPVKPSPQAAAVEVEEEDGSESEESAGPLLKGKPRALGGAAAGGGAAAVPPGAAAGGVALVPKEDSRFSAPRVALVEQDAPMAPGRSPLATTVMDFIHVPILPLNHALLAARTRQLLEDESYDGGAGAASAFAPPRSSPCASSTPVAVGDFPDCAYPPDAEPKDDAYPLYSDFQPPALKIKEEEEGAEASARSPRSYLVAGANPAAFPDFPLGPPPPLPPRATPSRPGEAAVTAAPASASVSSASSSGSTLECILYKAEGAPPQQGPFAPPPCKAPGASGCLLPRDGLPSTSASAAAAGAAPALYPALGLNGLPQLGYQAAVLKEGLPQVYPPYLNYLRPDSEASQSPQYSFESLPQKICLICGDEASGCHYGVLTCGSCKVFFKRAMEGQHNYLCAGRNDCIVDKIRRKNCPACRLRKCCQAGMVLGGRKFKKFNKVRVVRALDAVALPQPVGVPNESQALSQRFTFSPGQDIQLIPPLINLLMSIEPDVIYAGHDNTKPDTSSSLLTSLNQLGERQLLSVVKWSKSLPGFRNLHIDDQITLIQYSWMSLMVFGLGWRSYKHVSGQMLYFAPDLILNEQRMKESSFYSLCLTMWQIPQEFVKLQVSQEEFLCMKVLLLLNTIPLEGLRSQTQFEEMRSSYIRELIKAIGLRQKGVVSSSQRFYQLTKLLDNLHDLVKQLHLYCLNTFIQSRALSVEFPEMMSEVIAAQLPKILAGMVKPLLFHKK
Summary of the method: (§1)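 T47D breast cancer cells were plated in growth medium and treated with a range of test compound doses. PR, ER and actin levels were read by Western blot, with actin as the loading control.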

[4] = test system: F876L-AR in LNCaP-EnzR cells; experiment: PSA expression in enzalutamide-resistant LNCaP-EnzR cells; format: cell-based; conditions: F876L mutant, 0.1 nM R1881
22RV1 xenograft = 22RV1 xenograft in castrated NSG mice; format: in vivo
[5] = molecular target: T3, progesterone receptor (PR) (Homo sapiens, UniProt P06401); experiment: PR transactivation in HEK-293 cells; format: cell-based; conditions: HEK-293, progesterone
T3 sequence (P06401 1-933): T2 sequence (P06401 1-933)

panel of kinases = experiment: Cross-reactivity with a panel of kinases; format: biochemical
AR-FL in AD1 cells = experiment: AR full length protein level by Western blot in AD1 cells; format: cell-based; conditions: 24 hours
Summary of the method: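 AD1 cells expressing full-length AR were kept for 2 days in medium containing charcoal-stripped serum, then treated for 24 hours. Protein was extracted and Western blotted for AR using the N-terminal AR-N20 antibody, with actin as the loading control.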

[6] = test system: NDRG1 and MT2A pre-mRNAs in LNCaP cells; experiment: Early induction of NDRG1 and MT2A pre-mRNAs in LNCaP cells; format: cell-based; conditions: 10 μM, 0.1 nM R1881
[7] = test system: AR recruitment to PSA enhancer ARE; experiment: ChIP: AR recruitment to the PSA enhancer ARE in LNCaP cells; format: cell-based; conditions: 10 μM pre-treatment 30 minutes, 0.1 nM R1881 2 hours
[8] = test system: Pr-3001 patient-derived xenograft; experiment: Patient-derived xenograft Pr-3001 in castrated NSG mice; format: in vivo; conditions: over the course of 14 days
Summary of the method: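 The CRPC patient specimen was collected in RPMI with penicillin/streptomycin and fungizone, minced, digested with collagenase for 2 hours and washed in serum-free medium. It was implanted subcutaneously as 1 mm³ fragments in castrated NSG mice, n=8–10 per group. At 100–200 mm³, mice were randomized to vehicle or test compound, and tumor volume was measured thrice weekly.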

ER in T47D cells = ER in T47D cells (Homo sapiens, UniProt P03372); experiment: ER protein level by Western blot in T47D cells; format: cell-based
Summary of the method: as §1

Chain of ER in T47D cells (P03372 whole entry): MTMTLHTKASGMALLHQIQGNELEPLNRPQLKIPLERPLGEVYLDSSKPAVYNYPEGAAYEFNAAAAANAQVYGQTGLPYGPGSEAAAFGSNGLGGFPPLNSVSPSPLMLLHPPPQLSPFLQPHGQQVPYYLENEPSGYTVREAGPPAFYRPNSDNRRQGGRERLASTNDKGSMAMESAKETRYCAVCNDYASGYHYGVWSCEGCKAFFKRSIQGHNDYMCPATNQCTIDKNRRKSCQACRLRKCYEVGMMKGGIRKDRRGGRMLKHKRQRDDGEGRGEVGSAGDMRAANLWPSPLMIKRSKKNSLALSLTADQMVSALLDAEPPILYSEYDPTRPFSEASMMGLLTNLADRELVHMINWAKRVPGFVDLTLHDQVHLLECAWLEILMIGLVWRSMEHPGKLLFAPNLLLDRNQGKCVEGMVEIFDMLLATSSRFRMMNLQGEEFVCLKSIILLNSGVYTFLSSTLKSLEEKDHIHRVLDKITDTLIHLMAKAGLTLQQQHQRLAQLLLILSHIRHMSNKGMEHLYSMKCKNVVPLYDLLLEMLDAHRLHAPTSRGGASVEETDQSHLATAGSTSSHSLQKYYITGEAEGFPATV

Question: For `C[C@@](O)(Cn1ccc2cc(F)ccc21)C(=O)Nc1ccc(C#N)c(C(F)(F)F)c1` [(R)-UT-155], which “inhibition of LNCaP proliferation” value (LNCaP cells) is on record?
Answer: inhibited the proliferation of LNCaP cells

Question: And the “inhibition of R1881-induced FKBP5 expression” value [1]?
Answer: at concentrations comparable to that observed with UT-155

Question: Which “concentrations inducing AR degradation” value (AR) does the source give for `COc1ccc(/C=C/C(=O)/C=C(O)/C=C/c2ccc(OC)c(OC)c2)cc1OC` [ASC-J9] here?
Answer: greater than 10 μM

Question: What does the source list for `C[C@](O)(Cn1ccc2cc(F)ccc21)C(=O)Nc1ccc(C#N)c(C(F)(F)F)c1` [UT-155]?
Answer: effect on GR protein levels [2]: no effect on GR; inhibition of AR-V7-dependent FKBP5 expression [3]: inhibited; effect on PR protein levels (PR in T47D cells): no effect; inhibition of PSA expression in LNCaP-EnzR [4]: inhibited the expression of PSA; inhibition of 22RV1 xenograft growth (22RV1 xenograft; 100 mg/kg/day s.c.): 53%; inhibition of PR transactivation [5]: at concentration comparable to that of the AR; inhibition of kinase activity (panel of kinases): no significant inhibition; effect on AR expression in AD1 cells (AR-FL in AD1 cells): reduces AR expression; inhibition of R1881-dependent increase in NDRG1 and MT2A pre-mRNAs at 1 and 2 hours [6]: failed to inhibit; inhibition of AR recruitment to the ARE on the PSA enhancer [7]: failed to inhibit; inhibition of Pr-3001 growth [8]: 40–60%; effect on ER protein levels (ER in T47D cells): no effect

Question: Which results are given for `CNC(=O)c1ccc(N2C(=S)N(c3ccc(C#N)c(C(F)(F)F)c3)C(=O)C2(C)C)cc1F` [enzalutamide, reference compound]?
Answer: effect on growth of 22RV1 tumors (22RV1 xenograft; 30 mg/kg/day s.c.): no effect; inhibition of AR recruitment to the ARE on the PSA enhancer [7]: inhibited

From paper PMC5890913 (Cancer research, 2017)
